Broadly, the IC50 is the point on the concentration scale where inhibition reaches its midpoint. The term Km denotes the substrate concentration at which the rate is half of its maximum. The term Vmax denotes the top rate of the reaction or transport when substrate is in excess.

Experimental findings from ChEMBL document CHEMBL3526095, “Characterization of the in vitro and in vivo metabolism and disposition and cytochrome P450 inhibition/induction profile of saxagliptin in human” (Drug Metab Dispos, 2012) are described below.

Data set [1] has as its target T1, Cytochrome P450 3A4 (Homo sapiens, UniProt P08684). Put plainly: Inhibition of CYP3A4 in human liver microsomes assessed as midazolam 1'-hydroxylation after 3 mins by LC-MS/MS analysis. It counts as ADME.
The target of data set [2] is T1, Cytochrome P450 3A4. The experiment in a line: Inhibition of CYP3A4 in human liver microsomes assessed as testosterone 6beta-hydroxylation after 3 mins by LC-MS/MS analysis in presence of NADPH. The class given is ADME.
In the next data set the target is T2, Cytochrome P450 2A6 (Homo sapiens, UniProt P11509).
T2 sequence (P11509 whole entry): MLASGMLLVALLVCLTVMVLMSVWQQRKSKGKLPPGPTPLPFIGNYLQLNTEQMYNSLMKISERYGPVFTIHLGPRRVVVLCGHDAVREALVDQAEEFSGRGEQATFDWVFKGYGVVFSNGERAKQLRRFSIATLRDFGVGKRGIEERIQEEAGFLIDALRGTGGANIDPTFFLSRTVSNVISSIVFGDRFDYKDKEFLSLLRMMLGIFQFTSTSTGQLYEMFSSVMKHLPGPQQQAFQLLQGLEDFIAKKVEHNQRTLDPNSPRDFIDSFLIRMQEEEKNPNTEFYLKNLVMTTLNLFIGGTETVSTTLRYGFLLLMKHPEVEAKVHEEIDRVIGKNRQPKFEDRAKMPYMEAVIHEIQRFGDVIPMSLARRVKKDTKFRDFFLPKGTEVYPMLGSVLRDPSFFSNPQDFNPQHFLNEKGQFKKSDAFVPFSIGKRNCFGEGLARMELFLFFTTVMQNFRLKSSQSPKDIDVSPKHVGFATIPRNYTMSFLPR
Put plainly: Inhibition of CYP2A6 in human liver microsomes assessed as coumarin 7-hydroxylation preincubated for 15 mins by LC-MS/MS analysis in presence of NADPH. The class given is ADME. (Liver microsomes are a subcellular fraction often used to study metabolism.)

Data set [3] concerns the target T1, Cytochrome P450 3A4. Put plainly: Inhibition of CYP3A4 in human liver microsomes assessed as testosterone 6beta-hydroxylation preincubated for 15 mins by LC-MS/MS analysis in presence of NADPH. It counts as ADME.
In data set [4] the test system is Hepatocyte. The experiment in a line: Cytotoxicity against human hepatocytes assessed as change in morphological integrity up to 100 uM. The class given is cell-based.
Data set [5] has as its system Hepatocyte. Put plainly: Induction of CYP1A2 mRNA expression in human hepatocytes assessed as phenacetin O-deethylation up to 100 uM by LC-MS/MS analysis. It counts as ADME, cell-based. Put shortly:
(§1)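 Primary hepatocytes from three donors treated once daily for 3 days: saxagliptin 0.2–25 µM, M2 0.2–100 µM, 0.1% DMSO as vehicle. Microsomal activity assayed by LC-MS/MS: phenacetin 100 µM with 0.02 mg/ml protein (CYP1A2), bupropion 250 µM with 0.02 mg/ml (CYP2B6), testosterone 200 µM with 0.01 mg/ml (CYP3A4). mRNA measured by TaqMan qPCR as 2^ΔCT relative to endogenous control and DMSO.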

Data set [6] deals with Hepatocyte. The experiment in a line: Induction of CYP3A4 mRNA expression in human hepatocytes assessed as testosterone 6beta-hydroxylation up to 100 uM by LC-MS/MS analysis. It counts as ADME, cell-based. The method, boiled down: as §1
Data set [7] has as its target T1, Cytochrome P450 3A4. The experiment in a line: Drug metabolism assessed as human CYP3A4-mediated metabolite formation treated with 10 uM of [14C]saxagliptin after 30 mins by LC-MS/MS analysis. The class given is ADME. The note with it: recombinant enzyme, 0.5 h. The method, boiled down: (§2)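 Expressed human CYP3A4 or CYP3A5 at 500 pmol/ml, incubated with 10 µM [14C]saxagliptin and 1 mM NADPH in 100 mM phosphate buffer pH 7.4 at 37°C for 30 min. Stopped with ice-cold acetonitrile; analysed by LC-MS/MS and off-line radioanalysis.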

A further data set addresses Cytochrome P450 3A5 (Homo sapiens, UniProt P20815). The experiment in a line: Drug metabolism assessed as human CYP3A5-mediated metabolite formation treated with 10 uM of [14C]saxagliptin after 30 mins by LC-MS/MS analysis. The note with it: recombinant enzyme, 0.5 h. The class given is ADME. Put shortly:
as §2

Data set [8] can be described thus: Drug level in human urine treated with 50 mg, po of [14C]saxagliptin up to 168 hrs by LC-MS/MS analysis. It counts as ADME, organism-based. The settings on record: in vivo. Put shortly:
(§3)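 Single 50-mg oral solution dose of [14C]saxagliptin (91.5 µCi) given to healthy male subjects after a 10-h fast. Urine collected as 0–12 h and 12–24 h pools, then in 24-h intervals to 168 h. Saxagliptin and M2 measured by validated positive-ESI LC-MS/MS with MRM; urine standard curves 25–5000 ng/ml for saxagliptin and 50–10,000 ng/ml for M2.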

Data set [9] deals with Liver microsome. Put plainly: Drug level in human liver microsomes treated with 10 uM of [14C]saxagliptin after 1 hr by LC-MS/MS analysis in presence of NADPH. The class given is ADME. Put shortly: (§4)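 Pooled HLM at 1 mg/ml protein, incubated with 10 µM [14C]saxagliptin and 1 mM NADPH in 100 mM phosphate buffer pH 7.4 at 37°C for 60 min. Quenched with ice-cold acetonitrile; supernatant analysed by LC-MS/MS and off-line radioanalysis.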

Data set [10] relates to Hepatocyte. The experiment in a line: Cytotoxicity against human hepatocytes assessed as change in morphological integrity up to 25 uM. It counts as cell-based.
The test system of data set [11] is Hepatocyte. Put plainly: Induction of CYP2B6 mRNA expression in human hepatocytes assessed as bupropion hydroxylation up to 25 uM by LC-MS/MS analysis. It counts as ADME, cell-based. The method, boiled down:
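Freshly isolated primary human hepatocytes from three donors were dosed once daily for 3 consecutive days at 0.2, 1, 5 and 25 µM, with 0.1% DMSO as vehicle control and phenobarbital 1000 µM as the CYP2B6 inducer control. Microsomes were then incubated with 250 µM bupropion at 0.02 mg/ml protein, and metabolite formed was measured by LC-MS/MS. Fold induction is relative to DMSO.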

A short description of data set [12]: Drug metabolism in human assessed as parent compound level in urine at 50 mg, po after up to 168 hrs by LC-MS/MS analysis. The class given is ADME, organism-based. The note with it: in vivo. Put shortly:
as §3

The nature of data set [13]: Drug metabolism in human liver microsomes assessed as compound turnover at 10 uM after 1 hr by LC-MS/MS analysis in presence of NADPH. It counts as ADME. The settings on record: read-out: Drug metabolism. Put shortly: as §4
Data set [14] concerns Liver microsome. The experiment in a line: Drug metabolism in human liver microsomes assessed as formation of 5-hydroxy saxagliptin Michaelis-Menten kinetic analysis. It counts as ADME. The method, boiled down:
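M2 formation kinetics measured in triplicate at twelve saxagliptin concentrations from 1 to 800 µM. Enzyme source was pooled HLM (0.25 mg/ml, 30 min, 37°C) or expressed CYP3A4 or CYP3A5 (10 pmol/ml, 10 min). Incubations contained 1 mM NADPH and 2 mM MgCl2 in phosphate buffer pH 7.4.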

T1 sequence (P08684 whole entry): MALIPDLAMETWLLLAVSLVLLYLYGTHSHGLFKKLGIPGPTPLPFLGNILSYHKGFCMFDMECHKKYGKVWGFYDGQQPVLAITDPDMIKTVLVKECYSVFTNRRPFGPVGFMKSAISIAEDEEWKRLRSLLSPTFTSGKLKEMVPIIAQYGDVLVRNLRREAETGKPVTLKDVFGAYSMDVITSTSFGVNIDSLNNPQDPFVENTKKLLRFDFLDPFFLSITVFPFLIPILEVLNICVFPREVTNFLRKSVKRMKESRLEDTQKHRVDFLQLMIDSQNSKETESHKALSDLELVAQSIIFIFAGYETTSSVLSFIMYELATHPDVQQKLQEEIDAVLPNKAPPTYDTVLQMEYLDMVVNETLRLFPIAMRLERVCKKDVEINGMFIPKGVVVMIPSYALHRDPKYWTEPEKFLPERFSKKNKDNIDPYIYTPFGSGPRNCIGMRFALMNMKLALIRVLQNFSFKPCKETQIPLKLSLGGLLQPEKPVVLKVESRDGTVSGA
Sequence of Cytochrome P450 3A5 (P20815 whole entry): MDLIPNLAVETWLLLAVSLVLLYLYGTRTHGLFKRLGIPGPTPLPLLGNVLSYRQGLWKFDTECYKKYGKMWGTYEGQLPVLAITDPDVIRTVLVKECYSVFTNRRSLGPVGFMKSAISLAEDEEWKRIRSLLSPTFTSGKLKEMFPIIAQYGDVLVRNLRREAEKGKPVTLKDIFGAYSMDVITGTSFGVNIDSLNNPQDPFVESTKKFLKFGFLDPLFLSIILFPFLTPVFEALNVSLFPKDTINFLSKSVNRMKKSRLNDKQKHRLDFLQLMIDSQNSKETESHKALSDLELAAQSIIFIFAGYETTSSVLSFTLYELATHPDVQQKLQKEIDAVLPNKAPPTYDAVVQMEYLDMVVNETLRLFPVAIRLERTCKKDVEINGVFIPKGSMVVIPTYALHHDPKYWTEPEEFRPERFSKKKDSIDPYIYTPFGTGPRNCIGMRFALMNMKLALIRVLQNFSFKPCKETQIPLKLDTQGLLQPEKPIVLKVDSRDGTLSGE

`N#C[C@@H]1C[C@@H]2C[C@@H]2N1C(=O)[C@@H](N)C12CC3CC(O)(CC(O)(C3)C1)C2`: the IC50 at Cytochrome P450 3A4 [1], at Cytochrome P450 3A4 [2], at Cytochrome P450 2A6 and on Cytochrome P450 3A4 [3] was more than 200 µM in each case. The results for the Activity entry in the data set with Hepatocyte [4], in the data set on Hepatocyte [5] and with Hepatocyte [6] were “Non-toxic”, “Not Active” and “Not Active”, respectively. Also, the Drug metabolism result (at Cytochrome P450 3A4 [7]; at Cytochrome P450 3A5; in data set [8]; in the data set on Liver microsome [9]) was “metabolite_detected” each time.
For the compound `N#C[C@@H]1C[C@@H]2C[C@@H]2N1C(=O)[C@@H](N)C12CC3CC(CC(O)(C3)C1)C2` [SAXAGLIPTIN ANHYDROUS], the Activity result with Hepatocyte [10] is listed as “Non-toxic”. Moreover, the Activity result with Hepatocyte [11] is listed as “Not Active”. Also, in [12], the Drug metabolism entry is recorded as “metabolite_detected”. For the same compound, in data set [13], the metabolised at 1 h, 10 µM came out at 32%. In the data set on Liver microsome [14], the Michaelis constant (Km) came to 94.8 µM and the maximum rate (Vmax) amounted to 496 pmol/min.
